Data: ChEMBL document CHEMBL4033779 (J Med Chem, 2018)
≈ marks a conversion by molar mass, not a printed value.

What was measured:
[1] = system: Human immunodeficiency virus 1; test: Antiviral activity against HIV-1 subtype A by p24 ELISA; format: functional; conditions: Human immunodeficiency virus 1, subtype A
[2] = system: Human immunodeficiency virus 1; test: Antiviral activity against HIV-1 SF-162 infected in human PM1 cells harboring CCR5 co-receptor after 4 to 6 days by p24 ELISA; format: functional, cell-based; conditions: Human immunodeficiency virus 1, SF-162
[3] = Oral bioavailability in rat dosed as suspension; format: ADME, organism-based; conditions: in vivo
[4] = system: Human immunodeficiency virus 1; test: Antiviral activity against HIV 1 isolate JRFL by single cycle infectivity assay; format: functional; conditions: Human immunodeficiency virus 1, isolate JRFL
Procedure, shortened: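 HEK293T producer cells cotransfected with a proviral HIV-1 LAI-Δenv-luc plasmid (firefly luciferase in place of env) and an LTR-driven JR-FL env plasmid. The resulting pseudotyped virions complete only one replication round; infection is read out as luciferase signal.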

[5] = system: Human immunodeficiency virus 1; test: Antiviral activity against HIV-1 subtype F by p24 ELISA; format: functional; conditions: Human immunodeficiency virus 1, subtype F
[6] = system: Human immunodeficiency virus 1; test: Antiviral activity against HIV-1 Bal infected in human PM1 cells harboring CCR5 co-receptor after 4 to 6 days by p24 ELISA; format: functional, cell-based; conditions: Human immunodeficiency virus 1, Bal
[7] = system: Human immunodeficiency virus 1; test: Antiviral activity against HIV-1 isolate CRF01_AE by p24 ELISA; format: functional; conditions: Human immunodeficiency virus 1, isolate CRF01_AE
[8] = Aqueous solubility of the compound at pH 2 to 9; format: physicochemical
[9] = system: Human immunodeficiency virus 1; test: Antiviral activity against HIV-1 isolate CRF_BF by p24 ELISA; format: functional; conditions: Human immunodeficiency virus 1, isolate CRF_BF
[10] = system: Human immunodeficiency virus 1; test: Antiviral activity against HIV-1 isolate CRF02_AG by p24 ELISA; format: functional; conditions: Human immunodeficiency virus 1, isolate CRF02_AG
[11] = system: Human immunodeficiency virus 1; test: Antiviral activity against HIV-1 subtype C by p24 ELISA; format: functional; conditions: Human immunodeficiency virus 1, subtype C
[12] = system: Human immunodeficiency virus 1; test: Antiviral activity against HIV-1 F1 by p24 ELISA; format: functional; conditions: Human immunodeficiency virus 1, F1
[13] = system: Human immunodeficiency virus 1; test: Antiviral activity against HIV-1 LAI infected in human MT2 cells harboring CXCR4 co-receptor after 4 to 6 days; format: functional, cell-based; conditions: Human immunodeficiency virus 1, LAI
[14] = system: Human immunodeficiency virus 1; test: Antiviral activity against HIV-1 subtype B by p24 ELISA; format: functional; conditions: Human immunodeficiency virus 1, subtype B
[15] = system: Human immunodeficiency virus 1; test: Antiviral activity against HIV-1 89.6 infected in human PM1 cells harboring dual co-receptors after 4 to 6 days by p24 ELISA; format: functional, cell-based; conditions: Human immunodeficiency virus 1, 89.6, PM1
[16] = system: Human immunodeficiency virus 1; test: Antiviral activity against HIV-1 JR-FL infected in human PM1 cells harboring CCR5 co-receptor after 4 to 6 days by p24 ELISA; format: functional, cell-based; conditions: Human immunodeficiency virus 1, JR-FL
[17] = system: Human immunodeficiency virus 1; test: Inhibition of [3H]BMS-488043 binding to HIV-1 isolate JRFL gp120 assessed as dissociation half life incubated for 60 mins followed by CD4 addition by scintillation counting method
[18] = system: Human immunodeficiency virus 1; test: Antiviral activity against HIV-1 RF infected in human MT2 cells harboring CXCR4 co-receptor after 4 to 6 days; format: functional, cell-based; conditions: Human immunodeficiency virus 1, RF
[19] = system: Human immunodeficiency virus 1; test: Antiviral activity against HIV-1 NL4 - 3 infected in human MT2 cells harboring CXCR4 co-receptor after 4 to 6 days; format: functional, cell-based; conditions: Human immunodeficiency virus 1, NL4 - 3, MT2
[20] = Aqueous solubility of the compound at pH 7.4; format: physicochemical
[21] = system: Simian immunodeficiency virus; test: Antiviral activity against SIV; format: functional
[22] = system: Human immunodeficiency virus 2; test: Antiviral activity against HIV2; format: functional
[23] = Oral bioavailability in rat at 1 mg/kg; format: ADME, organism-based; conditions: in vivo
Procedure, shortened: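 Rat oral dosing at 1 mpk as a nanosuspension.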

[24] = Aqueous solubility of the compound; format: physicochemical; conditions: buffer
[25] = Oral bioavailability in cynomolgus monkey at 10 mg/kg; format: ADME, organism-based, Macaca fascicularis; conditions: in vivo
Procedure, shortened: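 Oral dose of 10 mpk given as a solution in PEG 400/ethanol.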

[26] = Solubility of the compound in acetonitrile; format: physicochemical
[27] = Dissociation constant, pKa of the compound; format: physicochemical
[28] = Protein binding in human plasma; format: ADME, cell-free; conditions: read-out: PPB (converted)
[29] = Competitive inhibition of soluble CD4 binding to HIV-1 gp120 after 2 hrs by ELISA; set-up: species or system Human immunodeficiency virus 1
[30] = Half life in human administered as capsule; format: ADME; conditions: po
[31] = system: Human immunodeficiency virus 1; test: Antiviral activity against HIV-1 3B infected in human MT2 cells harboring CXCR4 co-receptor after 4 to 6 days; format: functional, cell-based; conditions: Human immunodeficiency virus 1, 3B
[32] = system: Human immunodeficiency virus 1; test: Antiviral activity against HIV-1 isolate MN infected in human MT2 cells harboring CXCR4 co-receptor after 4 to 6 days; format: functional, cell-based; conditions: Human immunodeficiency virus 1, isolate MN
[33] = system: Human immunodeficiency virus 1; test: Antiviral activity against HIV1 infected in human assessed as decrease in viral load in plasma at 1800 mg bid measured on day 8; format: functional
Procedure, shortened: (§1)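 Eight-day monotherapy in HIV-1-infected subjects: 800 or 1800 mg given BID with a high-fat meal (n = 12 per arm, placebo n = 6). Plasma viral load was measured on day 8 and reported as mean decline in log10 copies/mL.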

[34] = system: Human immunodeficiency virus 1; test: Inhibition of [3H]BMS-488043 binding to HIV-1 isolate JRFL gp120 assessed as association half life after 60 mins by scintillation counting method
[35] = system: Human immunodeficiency virus 1; test: Antiviral activity against HIV1 infected in human assessed as decrease in viral load in plasma at 800 mg bid measured on day 8; format: functional; procedure, shortened: as §1
[36] = Inhibition of [3H]BMS-488043 binding to HIV-1 isolate JRFL gp120 after 60 mins by scintillation counting method; set-up: species or system Human immunodeficiency virus 1
Homo sapiens [37] = organism: Homo sapiens; test: Tmax in human assessed as 1-(4-benzoylpiperazin-1-yl)-2-(4,7-dimethoxy-1H-pyrrolo[2,3-c]pyridin-3-yl)ethane-1,2-dione level; format: ADME
Procedure, shortened: (§2)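 Healthy volunteers received the phosphonooxymethyl prodrug orally over 25 to 800 mg. Plasma levels of the released parent were followed to derive tmax and t1/2.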

Homo sapiens [38] = organism: Homo sapiens; test: Half life in human assessed as 1-(4-benzoylpiperazin-1-yl)-2-(4,7-dimethoxy-1H-pyrrolo[2,3-c]pyridin-3-yl)ethane-1,2-dione level; format: ADME; procedure, shortened: as §2
Cytochrome P450 3A4 = Cytochrome P450 3A4 (Homo sapiens, UniProt P08684); test: Inhibition of CYP3A4 (unknown origin); format: ADME
[39] = Aqueous solubility of the compound at pH 1.5 to 8.2; format: physicochemical
Procedure, shortened: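 Aqueous solubility measured over pH 1.5−8.2 at room temperature.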

Canis familiaris = test: Oral bioavailability in dog assessed as 1-(4-benzoylpiperazin-1-yl)-2-(4-methoxy-7-(3-methyl-1H-1,2,4-triazol-1-yl)-1H-pyrrolo[2,3-c]pyridin-3-yl)ethane-1,2-dione level; format: ADME, organism-based, Canis lupus familiaris; conditions: in vivo
Rhesus monkey = test: Oral bioavailability in monkey assessed as 1-(4-benzoylpiperazin-1-yl)-2-(4-methoxy-7-(3-methyl-1H-1,2,4-triazol-1-yl)-1H-pyrrolo[2,3-c]pyridin-3-yl)ethane-1,2-dione level; format: ADME, organism-based, Macaca mulatta; conditions: in vivo
Homo sapiens [40] = organism: Homo sapiens; test: Half life in human assessed as 1-(4-benzoylpiperazin-1-yl)-2-(4-methoxy-7-(3-methyl-1H-1,2,4-triazol-1-yl)-1H-pyrrolo[2,3-c]pyridin-3-yl)ethane-1,2-dione level; format: ADME
Rattus norvegicus = test: Oral bioavailability in rat assessed as 1-(4-benzoylpiperazin-1-yl)-2-(4-methoxy-7-(3-methyl-1H-1,2,4-triazol-1-yl)-1H-pyrrolo[2,3-c]pyridin-3-yl)ethane-1,2-dione level; format: ADME, organism-based; conditions: in vivo

Chain of Cytochrome P450 3A4 (P08684 whole entry): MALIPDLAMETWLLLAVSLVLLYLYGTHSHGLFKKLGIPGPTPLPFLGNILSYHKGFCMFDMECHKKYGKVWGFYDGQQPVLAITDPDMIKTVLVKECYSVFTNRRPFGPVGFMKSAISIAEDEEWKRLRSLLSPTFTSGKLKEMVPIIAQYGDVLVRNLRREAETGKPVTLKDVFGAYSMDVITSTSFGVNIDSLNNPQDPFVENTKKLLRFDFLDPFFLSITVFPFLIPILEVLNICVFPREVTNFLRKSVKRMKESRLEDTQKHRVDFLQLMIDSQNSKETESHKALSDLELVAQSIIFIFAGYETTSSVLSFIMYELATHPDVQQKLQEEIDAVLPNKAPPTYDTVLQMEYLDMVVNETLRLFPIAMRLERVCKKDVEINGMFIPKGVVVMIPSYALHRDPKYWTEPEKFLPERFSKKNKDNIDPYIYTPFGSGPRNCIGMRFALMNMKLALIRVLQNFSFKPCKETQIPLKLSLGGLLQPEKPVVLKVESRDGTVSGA

Work on `COc1cnc(-n2cnc(C)n2)c2[nH]cc(C(=O)C(=O)N3CCN(C(=O)c4ccccc4)CC3)c12` yielded an EC50 [1] of 2.24 nM, an EC50 [2] of 0.5 nM and a bioavailability [3] of 52%. For the same molecule, the EC50 [4] was 0.14 nM, the EC50 [5] was 0.1 nM and the EC50 [6] was 1.7 nM. For the same molecule, the EC50 [7] was > 100 nM, the solubility [8] was 20 µg/mL (≈ 42.2 µM) and the EC50 [9] was 3.09 nM. The EC50 [10] was 1.77 nM, the EC50 [11] was 1.14 nM and the EC50 [12] was 3.75 nM. It also gave an EC50 [13] of 0.7 nM, an EC50 [14] of 0.34 nM and an EC50 [15] of 57.6 nM. For the same molecule, the EC50 [16] was 0.4 nM, the T1/2 [17] was 7.63 h and the EC50 [18] was > 2000 nM. It also gave an EC50 [19] of 2.2 nM.

Molecule `O=C(C(=O)N1CCN(C(=O)c2ccccc2)CC1)c1c[nH]c2c(-n3ccnn3)ncc(F)c12` has a solubility [20] of 7 µg/mL (≈ 15.6 µM).

For `O=C(C(=O)N1CCN(C(=O)c2ccccc2)CC1)c1c[nH]c2ccccc12`, the EC50 [21] was > 200000 nM and the EC50 [22] was > 200000 nM.

In the case of `O=C(C(=O)N1CCN(C(=O)c2ccccc2)CC1)c1c[nH]c2c(-c3ncon3)ncc(F)c12`, the EC50 [4] is reported as 1.3 nM.

`O=C(C(=O)N1CCN(C(=O)c2ccccc2)CC1)c1c[nH]c2cccc(F)c12` gave a bioavailability [23] of 4%, a solubility [24] of 5 µg/mL (≈ 13.2 µM) and a bioavailability [25] of 100%.

In the case of `COc1cnc(Br)c2[nH]cc(C(=O)C(=O)N3CCN(C(=O)c4ccccc4)CC3)c12`, the solubility [26] is reported as < 500 µg/mL.

`COc1ccnc2[nH]cc(C(=O)C(=O)N3CCN(C(=O)c4ccccc4)C[C@H]3C)c12` gave a pKa [27] of 2.9 to 9.6, a fraction unbound [28] of 0.27 and an IC50 [29] of 100 nM.

`COc1cnc(-n2ccnn2)c2[nH]cc(C(=O)C(=O)N3CCN(C(=O)c4ccccc4)CC3)c12` gave an EC50 [4] of 0.78 nM.

`COc1ncc(OC)c2c(C(=O)C(=O)N3CCN(C(=O)c4ccccc4)CC3)c[nH]c12` showed a half-life [30] of 10 h, an EC50 [2] of 4.7 nM and an EC50 [31] of 160 nM. For the same molecule, the EC50 [6] was 23 nM, the EC50 [32] was > 1000 nM and the pKa [27] was 2.9 to 9.3. The Activity [33] was 0.96 log10/ml, the EC50 [13] was 4.1 nM and the EC50 [15] was ≥ 871 nM. For the same molecule, the EC50 [16] was 3 nM, the T1/2 [34] was 2 to 3 min and the T1/2 [17] was 0.717 h. For the same molecule, the fraction unbound [28] was 0.05, the EC50 [18] was > 2000 nM and the Activity [35] was 0.72 log10/ml. It also gave a Kd [36] of 19.1 nM, an IC50 [29] of 87 nM and an EC50 [19] of 17.4 nM.

In the case of `COc1cnc(OC)c2c1c(C(=O)C(=O)N1CCN(C(=O)c3ccccc3)CC1)cn2COP(=O)(O)O.NCCCC[C@H](N)C(=O)O`, the Tmax (Homo sapiens [37]) is reported as 0.5 to 1 h and the t1/2 (Homo sapiens [38]) is reported as 1.5 h.

For `COc1cnc(-n2cc(C)cn2)c2[nH]cc(C(=O)C(=O)N3CCN(C(=O)c4ccccc4)CC3)c12`, the EC50 [4] was 0.41 nM.

Molecule `COc1cnc(-n2cncn2)c2[nH]cc(C(=O)C(=O)N3CCN(C(=O)c4ccccc4)CC3)c12` has an EC50 [4] of 0.21 nM and an IC50 (Cytochrome P450 3A4) of 1000 nM.

In the case of `COc1cnc(-n2ccc(C)n2)c2[nH]cc(C(=O)C(=O)N3CCN(C(=O)c4ccccc4)CC3)c12`, the EC50 [4] is reported as 0.11 nM.

In the case of `COc1cnc(-n2cnc(C)n2)c2c1c(C(=O)C(=O)N1CCN(C(=O)c3ccccc3)CC1)cn2COP(=O)(O)O.NC(CO)(CO)CO` [FOSTEMSAVIR TROMETHAMINE], the solubility [39] is reported as > 11000 µg/mL, the bioavailability (Canis familiaris) is reported as 80 to 122% and the bioavailability (Rhesus monkey) is reported as 80 to 122%. The t1/2 (Homo sapiens [40]) was 1.5 h, the bioavailability (Rattus norvegicus) was 80 to 122% and the Activity [35] was <1 log10/ml.
